Active and inactive are the calls of the source. The calls are words filed in the database; no cut-off is given here.
Columns and labels:
Mus musculus [1] = assay: Antiinflammatory activity against carrageenan-induced paw edema in Swiss albino mouse assessed as swelling thickness at 100 mg/kg, po after 270 mins; assay type: functional
Summary of the method: (§1)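 Oral dosing in 0.5% CMC; vehicle to controls. Then carrageenan (0.5 mg/25 ll, freshly suspended in 154 mM saline) injected into the right hind paw subplantar tissue; saline into the left paw. Right-left footpad thickness difference measured by dial gauge calliper every 90 min over 6 h. Inhibition % is relative to vehicle control. n = 6; mean ± SEM.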

Mus musculus [2] = assay: Analgesic activity against p-benzoquinone-induced abdominal constriction in Swiss albino mouse assessed as number of writhings at 200 mg/kg, po; assay type: functional, Abdomen
Summary of the method: (§2)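 Test samples given orally in 0.5% CMC; vehicle to controls. 60 min later, 2.5% (v/v) p-benzoquinone in distilled water, 0.1 ml/10 g, given i.p. Mice housed singly; writhes counted for 15 min starting 5 min after injection. Activity is % change from vehicle controls. n = 6; mean ± SEM.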

Mus musculus [3] = assay: Inhibition of p-benzoquinone-induced writhing in Swiss albino mouse at 200 mg/kg, po relative to control; assay type: functional
Summary of the method: (§3)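 Mice, n = 6 per group, dosed orally with a suspension in 0.5% sodium CMC. 60 min later, 0.1 ml/10 g of 2.5% […] p-benzoquinone in distilled water given ip. Abdominal writhes counted per animal for 15 min, starting 5 min after injection. Expressed as % change in mean writhing count versus vehicle controls.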

Mus musculus [4] = assay: Gastric-ulcerogenic effect in Swiss albino mouse assessed as lesions at 100 mg/kg, po; assay type: functional, organism-based; design: dose 100 mg/kg
Summary of the method: (§4)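 Mice killed under deep ether anesthesia 3 h after the writhing test; the oral dose in 0.5% CMC was the one used in that test. Stomachs removed, opened along the great curvature and examined under a dissecting microscope for lesions or bleeding. Reported as ratio of ulceration; n = 6.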

Mus musculus [5] = assay: Inhibition of carrageenan-induced paw edema in Swiss albino mouse at 25 mg/kg, po after 180 mins relative to control; assay type: functional; settings: 3 h; summary of the method: as §1
Mus musculus [6] = assay: Antiinflammatory activity against carrageenan-induced paw edema in Swiss albino mouse assessed as swelling thickness at 200 mg/kg, po after 90 mins; assay type: functional; summary of the method: as §1
Mus musculus [7] = assay: Antiinflammatory activity against carrageenan-induced paw edema in Swiss albino mouse assessed as swelling thickness at 50 mg/kg, po after 270 mins; assay type: functional; summary of the method: as §1
Mus musculus [8] = assay: Inhibition of carrageenan-induced paw edema in Swiss albino mouse at 25 mg/kg, po after 270 mins relative to control; assay type: functional; settings: 4.5 h; summary of the method: as §1
Mus musculus [9] = assay: Analgesic activity against p-benzoquinone-induced abdominal constriction in Swiss albino mouse assessed as number of writhings at 50 mg/kg, po; assay type: functional, Abdomen; summary of the method: as §2
Mus musculus [10] = assay: Antiinflammatory activity against carrageenan-induced paw edema in Swiss albino mouse assessed as swelling thickness at 100 mg/kg, po after 360 mins; assay type: functional; summary of the method: as §1
Mus musculus [11] = assay: Inhibition of p-benzoquinone-induced writhing in Swiss albino mouse at 25 mg/kg, po relative to control; assay type: functional; summary of the method: as §3
Mus musculus [12] = assay: Analgesic activity against p-benzoquinone-induced abdominal constriction in Swiss albino mouse assessed as number of writhings at 100 mg/kg, po; assay type: functional, Abdomen; summary of the method: as §2
Mus musculus [13] = assay: Antiinflammatory activity against carrageenan-induced paw edema in Swiss albino mouse assessed as swelling thickness at 100 mg/kg, po after 90 mins; assay type: functional; summary of the method: as §1
Mus musculus [14] = assay: Inhibition of carrageenan-induced paw edema in Swiss albino mouse at 25 mg/kg, po after 90 mins relative to control; assay type: functional; settings: 1.5 h; summary of the method: as §1
Mus musculus [15] = assay: Inhibition of carrageenan-induced paw edema in Swiss albino mouse at 100 mg/kg, po after 270 mins relative to control; assay type: functional; settings: 4.5 h; summary of the method: as §1
Mus musculus [16] = assay: Antiinflammatory activity against carrageenan-induced paw edema in Swiss albino mouse assessed as swelling thickness at 25 mg/kg, po after 90 mins; assay type: functional; summary of the method: as §1
Mus musculus [17] = assay: Antiinflammatory activity against carrageenan-induced paw edema in Swiss albino mouse assessed as swelling thickness at 100 mg/kg, po after 180 mins; assay type: functional; summary of the method: as §1
Mus musculus [18] = assay: Inhibition of carrageenan-induced paw edema in Swiss albino mouse at 25 mg/kg, po after 360 mins relative to control; assay type: functional; settings: 6 h; summary of the method: as §1
Mus musculus [19] = assay: Inhibition of p-benzoquinone-induced writhing in Swiss albino mouse at 50 mg/kg, po relative to control; assay type: functional; summary of the method: as §3
Mus musculus [20] = assay: Inhibition of carrageenan-induced paw edema in Swiss albino mouse at 100 mg/kg, po after 180 mins relative to control; assay type: functional; settings: 3 h; summary of the method: as §1
Mus musculus [21] = assay: Antiinflammatory activity against carrageenan-induced paw edema in Swiss albino mouse assessed as swelling thickness at 50 mg/kg, po after 360 mins; assay type: functional; summary of the method: as §1
Mus musculus [22] = assay: Inhibition of p-benzoquinone-induced writhing in Swiss albino mouse at 100 mg/kg, po relative to control; assay type: functional; summary of the method: as §3
Mus musculus [23] = assay: Antiinflammatory activity against carrageenan-induced paw edema in Swiss albino mouse assessed as swelling thickness at 200 mg/kg, po after 360 mins; assay type: functional; summary of the method: as §1
Mus musculus [24] = assay: Antiinflammatory activity against carrageenan-induced paw edema in Swiss albino mouse assessed as swelling thickness at 25 mg/kg, po after 270 mins; assay type: functional; summary of the method: as §1
Mus musculus [25] = assay: Inhibition of carrageenan-induced paw edema in Swiss albino mouse at 50 mg/kg, po after 360 mins relative to control; assay type: functional; settings: 6 h
Summary of the method: (§5)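 Mice, n = 6 per group. Test agent given orally as a suspension in 0.5% sodium CMC in distilled water; controls received vehicle only. Afterwards, 0.5 mg/25 ll carrageenan in saline (154 mM NaCl) injected subplantar into the right hind paw, saline into the left. Right-minus-left footpad thickness measured by dial gauge caliper every 90 min for 6 h. Inhibition is relative to vehicle-control group means.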

Mus musculus [26] = assay: Antiinflammatory activity against carrageenan-induced paw edema in Swiss albino mouse assessed as swelling thickness at 50 mg/kg, po after 180 mins; assay type: functional; summary of the method: as §1
Mus musculus [27] = assay: Inhibition of carrageenan-induced paw edema in Swiss albino mouse at 100 mg/kg, po after 360 mins relative to control; assay type: functional; settings: 6 h; summary of the method: as §1
Mus musculus [28] = assay: Gastric-ulcerogenic effect in Swiss albino mouse assessed as lesions at 50 mg/kg, po; assay type: functional, organism-based; design: dose 50 mg/kg; summary of the method: as §4
Mus musculus [29] = assay: Antiinflammatory activity against carrageenan-induced paw edema in Swiss albino mouse assessed as swelling thickness at 25 mg/kg, po after 360 mins; assay type: functional; summary of the method: as §1
Mus musculus [30] = assay: Antiinflammatory activity against carrageenan-induced paw edema in Swiss albino mouse assessed as swelling thickness at 25 mg/kg, po after 180 mins; assay type: functional; summary of the method: as §1
Mus musculus [31] = assay: Inhibition of carrageenan-induced paw edema in Swiss albino mouse at 50 mg/kg, po after 180 mins relative to control; assay type: functional; settings: 3 h; summary of the method: as §1
Mus musculus [32] = assay: Gastric-ulcerogenic effect in Swiss albino mouse assessed as lesions at 200 mg/kg, po; assay type: functional, organism-based; design: dose 200 mg/kg; summary of the method: as §4
Mus musculus [33] = assay: Inhibition of carrageenan-induced paw edema in Swiss albino mouse at 100 mg/kg, po after 90 mins relative to control; assay type: functional; settings: 1.5 h; summary of the method: as §1
Mus musculus [34] = assay: Gastric-ulcerogenic effect in Swiss albino mouse assessed as lesions at 25 mg/kg, po; assay type: functional, organism-based; design: dose 25 mg/kg; summary of the method: as §4
Mus musculus [35] = assay: Antiinflammatory activity against carrageenan-induced paw edema in Swiss albino mouse assessed as swelling thickness at 50 mg/kg, po after 90 mins; assay type: functional; summary of the method: as §1
Mus musculus [36] = assay: Antiinflammatory activity against carrageenan-induced paw edema in Swiss albino mouse assessed as swelling thickness at 200 mg/kg, po after 270 mins; assay type: functional; summary of the method: as §1
Mus musculus [37] = assay: Antiinflammatory activity against carrageenan-induced paw edema in Swiss albino mouse assessed as swelling thickness at 200 mg/kg, po after 180 mins; assay type: functional; summary of the method: as §1
Mus musculus [38] = assay: Analgesic activity against p-benzoquinone-induced abdominal constriction in Swiss albino mouse assessed as number of writhings at 25 mg/kg, po; assay type: functional, Abdomen; summary of the method: as §2
Mus musculus [39] = assay: Inhibition of carrageenan-induced paw edema in Swiss albino mouse at 50 mg/kg, po after 270 mins relative to control; assay type: functional; settings: 4.5 h; summary of the method: as §5
Mus musculus [40] = assay: Inhibition of carrageenan-induced paw edema in Swiss albino mouse at 50 mg/kg, po after 90 mins relative to control; assay type: functional; settings: 1.5 h; summary of the method: as §5

SMILES: CSc1nnc(-c2ccc(Cl)cc2)[nH]1
- Activity (Mus musculus [1]): 43 10^-2mm
- Activity (Mus musculus [2]): 43.3
- inhibition in vivo at 200 mg/kg (Mus musculus [3]): 15.8%
- Activity (Mus musculus [4]): Active
- inhibition in vivo at 25 mg/kg (Mus musculus [5]): 17.7%
- Activity (Mus musculus [6]): 54.7 10^-2mm
- Activity (Mus musculus [7]): 42.2 10^-2mm
- inhibition in vivo at 25 mg/kg (Mus musculus [8]): 20.5%
- Activity (Mus musculus [9]): 34.1
- Activity (Mus musculus [10]): 48 10^-2mm
- inhibition in vivo at 25 mg/kg (Mus musculus [11]): 13%
- Activity (Mus musculus [12]): 34.1
- Activity (Mus musculus [13]): 34 10^-2mm
- inhibition in vivo at 25 mg/kg (Mus musculus [14]): 18.2%
- inhibition in vivo at 100 mg/kg (Mus musculus [15]): 26.9%
- Activity (Mus musculus [16]): 43.5 10^-2mm
- Activity (Mus musculus [17]): 38.3 10^-2mm
- inhibition in vivo at 25 mg/kg (Mus musculus [18]): 18.2%
- inhibition in vivo at 50 mg/kg (Mus musculus [19]): 33.7%
- inhibition in vivo at 100 mg/kg (Mus musculus [20]): 25.6%
- Activity (Mus musculus [21]): 47.1 10^-2mm
- inhibition in vivo at 100 mg/kg (Mus musculus [22]): 27.9%
- Activity (Mus musculus [23]): 76.8 10^-2mm
- Activity (Mus musculus [24]): 51.5 10^-2mm
- inhibition in vivo at 50 mg/kg (Mus musculus [25]): 34.6%
- Activity (Mus musculus [26]): 41.2 10^-2mm
- inhibition in vivo at 100 mg/kg (Mus musculus [27]): 30.2%
- Activity (Mus musculus [28]): Active
- Activity (Mus musculus [29]): 58.9 10^-2mm
- Activity (Mus musculus [30]): 48.9 10^-2mm
- inhibition in vivo at 50 mg/kg (Mus musculus [31]): 30.6%
- Activity (Mus musculus [32]): Active
- inhibition in vivo at 100 mg/kg (Mus musculus [33]): 24.1%
- Activity (Mus musculus [34]): Active
- Activity (Mus musculus [35]): 37.4 10^-2mm
- Activity (Mus musculus [36]): 65.9 10^-2mm
- Activity (Mus musculus [37]): 61.2 10^-2mm
- Activity (Mus musculus [38]): 44.7
- inhibition in vivo at 50 mg/kg (Mus musculus [39]): 34.9%
- inhibition in vivo at 50 mg/kg (Mus musculus [40]): 29.7%
